Tests used:
[1] = test system: TRPC4; conditions: cited from earlier work
[2] = test system: animal models of kidney disease; conditions: previously shown; cited from earlier work
[3] = target: T1, TRPC5 channel (Homo sapiens, UniProt Q9UL62); assay: TRPC5 % inhibition at single concentration, Syncropatch; type: cell-based; conditions: read-out: % inhibition at 3 μM, Table 3
T1 sequence (Q9UL62 1-973): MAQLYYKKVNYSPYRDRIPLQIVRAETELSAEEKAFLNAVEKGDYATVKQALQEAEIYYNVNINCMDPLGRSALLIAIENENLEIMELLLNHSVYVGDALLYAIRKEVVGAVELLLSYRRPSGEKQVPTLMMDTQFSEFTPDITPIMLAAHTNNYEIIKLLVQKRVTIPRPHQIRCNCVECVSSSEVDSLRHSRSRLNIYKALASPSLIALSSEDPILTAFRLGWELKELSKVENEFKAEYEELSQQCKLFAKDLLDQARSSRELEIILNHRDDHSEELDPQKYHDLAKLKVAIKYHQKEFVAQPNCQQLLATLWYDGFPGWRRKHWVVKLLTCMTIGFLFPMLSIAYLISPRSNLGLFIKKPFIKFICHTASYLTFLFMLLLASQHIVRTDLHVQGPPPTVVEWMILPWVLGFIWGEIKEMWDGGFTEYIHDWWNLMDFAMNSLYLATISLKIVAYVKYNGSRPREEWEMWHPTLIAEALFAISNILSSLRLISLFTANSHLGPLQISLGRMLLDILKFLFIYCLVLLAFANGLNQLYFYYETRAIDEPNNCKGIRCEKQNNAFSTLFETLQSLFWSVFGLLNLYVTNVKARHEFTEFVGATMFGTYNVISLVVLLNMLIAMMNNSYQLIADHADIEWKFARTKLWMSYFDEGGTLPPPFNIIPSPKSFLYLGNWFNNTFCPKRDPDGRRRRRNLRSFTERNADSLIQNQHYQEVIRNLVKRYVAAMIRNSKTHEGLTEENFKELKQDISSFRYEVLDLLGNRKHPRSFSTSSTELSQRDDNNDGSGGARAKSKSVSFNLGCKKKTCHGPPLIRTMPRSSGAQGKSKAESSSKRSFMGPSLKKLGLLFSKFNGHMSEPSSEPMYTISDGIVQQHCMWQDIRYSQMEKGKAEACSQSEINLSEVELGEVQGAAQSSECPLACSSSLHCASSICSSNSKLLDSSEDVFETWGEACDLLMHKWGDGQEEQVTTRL
Summary of the method: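 Automated patch-clamp (Syncropatch) first-pass screen of TRPC5 channel block. Each test compound was run at one concentration (3 μM) in a single well. Values were normalised so that the furfuryl-amine reference analogue's inhibition at 3 μM equals 100%. A reference inhibitor and DMSO served as controls on every plate. Recordings came from at least one session over two assay plates.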

[4] = test system: TRPC6; conditions: cited from earlier work
[5] = test system: kidney filter; conditions: in vivo animal model; cited from earlier work

Row | SMILES | selectivity for TRPC5 over TRPC4 [1] | activity in animal models of kidney disease [2] | inhibition at 3 µM [3] | selectivity for TRPC5 over TRPC6 [4] | protection of the kidney filter [5]
1 | c1ccc(Cn2c(NCc3ccco3)nc3ccccc32)cc1 [Compound 2] | selective | active | 100% | selective | –
2 | Fc1ccc(Cn2c(NCc3ccco3)nc3ccccc32)cc1 [Compound 6o] | – | – | 167% | – | –
3 | Cc1cc(N2CCCCC2)nc2ccccc12 [ML204] | – | – | – | – | protect the kidney filter
